Measured values taken from ChEMBL document CHEMBL1125341, “Delta opioid antagonist activity and binding studies of regioisomeric isothiocyanate derivatives of naltrindole: evidence for delta receptor subtypes” (J Med Chem, 1992).

Tests used:
Cavia porcellus = organism: Cavia porcellus; experiment: compound was evaluated for agonist activity in smooth muscle preparation of guinea pig ileum (GPI) at 1 uM concentration; assay type: functional; conditions: Muscle tissue
Procedure, shortened: (§1)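 Ligand at 1 µM tested directly on guinea pig ileum longitudinal muscle or mouse vas deferens; percent inhibition of the preparation recorded. Mean ± SEM of 3 experiments.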

Mus musculus [1] = experiment: Compound was tested for antagonistic activity of opioid agonist induced antinociception by using DPDPE as agonist, administered icv in mice; assay type: functional
Procedure, shortened: (§2)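 Mice received isothiocyanate 10 nmol icv 24 h before testing. Agonist ED50 was then found in the abdominal stretch assay: DPDPE and DSLET given icv, morphine and U50488 given sc. Result is the ED50 ratio, treated over untreated control mice, with significance testing.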

[2] = Prewash IC50 ratio obtained by dividing the IC50 of the DADLE in presence of the antagonist by the IC50 of the agonist alone in the same tissue preparation against delta receptor in mouse vas deferens; assay type: functional
Procedure, shortened: (§3)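 Guinea pig ileum longitudinal muscle (morphine, ethylketazocine) or mouse vas deferens (DADLE). Tissue was exposed to antagonist at 100 nM, or 1 nM for one isomer, for 30 min before agonist concentration-response. Prewash ratio is agonist IC50 with antagonist over IC50 alone in the same tissue. Where the shift was significant, tissue was washed extensively and IC50 redetermined; postwash ratio is over control IC50. Mean ± SEM.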

Mus musculus [3] = organism: Mus musculus; experiment: compound was evaluated for agonist activity in smooth muscle preparation of mouse vas deferens (MVD) at 1 uM concentration; assay type: functional; conditions: Muscle tissue; procedure, shortened: as §1
Mus musculus [4] = experiment: Compound was tested for antagonistic activity of opioid agonist induced antinociception by using DSLET as agonist, administered icv in mice; assay type: functional; procedure, shortened: as §2
Mus musculus [5] = experiment: Compound was tested for antagonistic activity of opioid agonist induced antinociception by using morphine as agonist, administered sc in mice; assay type: functional; procedure, shortened: as §2
Mu-type opioid receptor [6] = target: Mu-type opioid receptor (UniProt P35372); experiment: Prewash IC50 ratio obtained by dividing the IC50 of the morphine in presence of the antagonist by the IC50 of the agonist alone in the same tissue preparation against opioid receptor mu in guinea pig ileum; assay type: functional, tissue-based; procedure, shortened: as §3
Mu-type opioid receptor, sequence (P35372 whole entry): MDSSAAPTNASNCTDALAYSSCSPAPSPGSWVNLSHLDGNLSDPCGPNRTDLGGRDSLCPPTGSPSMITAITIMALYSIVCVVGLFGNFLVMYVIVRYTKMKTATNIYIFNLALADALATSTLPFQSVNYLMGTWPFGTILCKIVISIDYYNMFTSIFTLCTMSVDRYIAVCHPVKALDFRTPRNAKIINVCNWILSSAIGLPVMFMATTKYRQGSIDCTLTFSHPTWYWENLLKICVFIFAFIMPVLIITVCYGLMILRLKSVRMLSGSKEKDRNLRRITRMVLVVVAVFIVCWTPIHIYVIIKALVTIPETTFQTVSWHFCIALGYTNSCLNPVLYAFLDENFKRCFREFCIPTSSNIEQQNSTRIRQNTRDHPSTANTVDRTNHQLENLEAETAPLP

Mus musculus [7] = experiment: Compound was tested for antagonistic activity of opioid agonist induced antinociception by using U-50,488H as agonist, administered sc in mice; assay type: functional; procedure, shortened: as §2
[8] = target: Kappa-type opioid receptor (UniProt P41145); experiment: Prewash IC50 ratio obtained by dividing the IC50 of the ethylketazocine in presence of the antagonist by the IC50 of the agonist alone in the same tissue preparation against opioid receptor kappa in guinea pig ileum; assay type: functional, tissue-based; procedure, shortened: as §3
Kappa-type opioid receptor, sequence (P41145 whole entry): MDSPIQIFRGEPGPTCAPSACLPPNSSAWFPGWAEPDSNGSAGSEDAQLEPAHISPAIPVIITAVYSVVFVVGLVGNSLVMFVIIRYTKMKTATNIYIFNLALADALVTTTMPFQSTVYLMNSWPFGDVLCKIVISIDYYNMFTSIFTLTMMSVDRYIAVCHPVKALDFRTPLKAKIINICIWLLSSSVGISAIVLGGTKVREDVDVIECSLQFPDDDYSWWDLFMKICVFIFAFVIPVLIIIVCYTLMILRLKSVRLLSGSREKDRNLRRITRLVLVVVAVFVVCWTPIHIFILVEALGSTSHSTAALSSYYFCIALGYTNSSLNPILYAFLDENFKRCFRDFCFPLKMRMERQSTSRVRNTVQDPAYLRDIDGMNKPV

[9] = Post wash IC50 ratio obtained by dividing the IC50 of the DADLE in presence of the antagonist by the IC50 of the agonist alone in the same tissue preparation against delta receptor in mouse vas deferens; assay type: functional; procedure, shortened: as §3
[10] = target: Delta-type opioid receptor (Rattus norvegicus) (UniProt P33533); experiment: Compound was evaluated for its effect on the [3H]DSLET binding towards Opioid receptor delta 2 at 0.25 nM concentration; activity expressed as Bmax
Delta-type opioid receptor (Rattus norvegicus), sequence (P33533 whole entry): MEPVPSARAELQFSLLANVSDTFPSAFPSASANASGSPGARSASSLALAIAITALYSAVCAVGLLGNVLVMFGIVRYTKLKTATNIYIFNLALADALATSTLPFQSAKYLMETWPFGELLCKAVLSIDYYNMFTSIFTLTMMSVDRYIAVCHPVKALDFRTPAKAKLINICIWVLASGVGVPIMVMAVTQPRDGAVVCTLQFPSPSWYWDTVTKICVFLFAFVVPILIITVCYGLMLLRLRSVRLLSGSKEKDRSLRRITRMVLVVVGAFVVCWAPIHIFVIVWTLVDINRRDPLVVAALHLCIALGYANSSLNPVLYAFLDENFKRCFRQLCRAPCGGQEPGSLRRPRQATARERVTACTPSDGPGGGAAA

Mu-type opioid receptor [11] = target: Mu-type opioid receptor (UniProt P35372); experiment: Post wash IC50 ratio obtained by dividing the IC50 of the morphine in presence of the antagonist by the IC50 of the agonist alone in the same tissue preparation against opioid receptor mu in guinea pig ileum; assay type: functional, tissue-based; procedure, shortened: as §3
[12] = target: Delta-type opioid receptor (Rattus norvegicus) (UniProt P33533); experiment: Compound was evaluated for its effect on the [3H]DSLET binding towards Opioid receptor delta 2 at 4 nM concentration; activity expressed as Bmax
[13] = target: T1, Delta-type opioid receptor (Rattus norvegicus, UniProt P33533); experiment: Compound was evaluated for its effect towards [3H]DPDPE binding to Opioid receptor delta 1 at 0.25 nM concentration expressed as dissociation constant
T1 sequence (P33533 whole entry): as above

[14] = target: Delta-type opioid receptor (Rattus norvegicus) (UniProt P33533); experiment: Compound was evaluated for its effect towards […] binding to Opioid receptor delta 1 at 0.25 nM concentration activity expressed as Bmax
[15] = target: T1, Delta-type opioid receptor; experiment: Compound was evaluated for its effect towards [3H]DSLET binding to Opioid receptor delta 2 at 0.25 nM concentration

## Oc1ccc2c3c1OC1c4[nH]c5ccc(N=C=S)cc5c4CC4(O)C(C2)N(CC2CC2)CCC314 (stereo unspecified)
Cavia porcellus
  inhibition at 1 µM: -2.4%
Mus musculus [1]
  ED50 ratio: 0.6
[2]
  Ratio: 6.68
Mus musculus [3]
  inhibition at 1 µM: 18.8%
Mus musculus [4]
  ED50 ratio: 52.1
Mus musculus [5]
  ED50 ratio: 1.3
Mu-type opioid receptor [6]
  Ratio: 0.9
Mus musculus [7]
  ED50 ratio: 3.2
[8]
  Ratio: 0.93
[9]
  Ratio: 7.71

## Oc1ccc2c3c1OC1c4[nH]c5c(N=C=S)cccc5c4CC4(O)C(C2)N(CC2CC2)CCC314 (stereo unspecified)
Cavia porcellus
  inhibition at 1 µM: 5.9%
[10]
  Bmax (fM (mg of protein)-1): 208
Mus musculus [1]
  ED50 ratio: 3.7
[2]
  Ratio: 7.99
Mus musculus [3]
  inhibition at 1 µM: 31.8%
Mus musculus [4]
  ED50 ratio: 3
Mus musculus [5]
  ED50 ratio: 2
Mu-type opioid receptor [11]
  Ratio: 53
[12]
  Bmax (fM (mg of protein)-1): 361
Mu-type opioid receptor [6]
  Ratio: 15
Mus musculus [7]
  ED50 ratio: 0.8
[8]
  Ratio: 0.81
[9]
  Ratio: 16.1
[13]
  Kd: 2.3 nM
[14]
  Bmax (fM (mg of protein)-1): 5.6
[15]
  Kd: 15.7 nM

## Oc1ccc2c3c1OC1c4[nH]c5cc(N=C=S)ccc5c4CC4(O)C(C2)N(CC2CC2)CCC314 (stereo unspecified)
Cavia porcellus
  inhibition at 1 µM: 12.4%
Mus musculus [1]
  ED50 ratio: 9.2
[2]
  Ratio: 155
Mus musculus [3]
  inhibition at 1 µM: 0%
Mus musculus [4]
  ED50 ratio: 6.8
Mus musculus [5]
  ED50 ratio: 1.4
Mu-type opioid receptor [6]
  Ratio: 1.44
Mus musculus [7]
  ED50 ratio: 0.9
[8]
  Ratio: 1.04
[9]
  Ratio: 185

## Oc1ccc2c3c1OC1c4[nH]c5cccc(N=C=S)c5c4CC4(O)C(C2)N(CC2CC2)CCC314 (stereo unspecified)
Cavia porcellus
  inhibition at 1 µM: 1%
Mus musculus [1]
  ED50 ratio: 2.6
[2]
  Ratio: 4.59
Mus musculus [3]
  inhibition at 1 µM: 24.4%
Mus musculus [4]
  ED50 ratio: 1.6
Mus musculus [5]
  ED50 ratio: 1.2
Mu-type opioid receptor [6]
  Ratio: 0.77
Mus musculus [7]
  ED50 ratio: 1.6
[8]
  Ratio: 0.51
[9]
  Ratio: 3.71
